Source: PubChem (Johns Hopkins Ion Channel Center)
KCNQ1 inh: inhibitors of human KCNQ1 potassium channel; P51787; CHO-K1 KCNQ1, FluxOR thallium flux fluorescence; stronger effect = higher value; B-score at 10 µM; 310,000 compounds, 1.3% hits; AID 2642;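 active = compounds whose thallium flux B-score, printed positive for inhibition, exceeds three library SD while starting fluorescence stays within three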;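 also: channel opened by potassium depolarization with thallium stimulus after 20 min compound exposure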
Target sequence (P51787 whole entry, looked up): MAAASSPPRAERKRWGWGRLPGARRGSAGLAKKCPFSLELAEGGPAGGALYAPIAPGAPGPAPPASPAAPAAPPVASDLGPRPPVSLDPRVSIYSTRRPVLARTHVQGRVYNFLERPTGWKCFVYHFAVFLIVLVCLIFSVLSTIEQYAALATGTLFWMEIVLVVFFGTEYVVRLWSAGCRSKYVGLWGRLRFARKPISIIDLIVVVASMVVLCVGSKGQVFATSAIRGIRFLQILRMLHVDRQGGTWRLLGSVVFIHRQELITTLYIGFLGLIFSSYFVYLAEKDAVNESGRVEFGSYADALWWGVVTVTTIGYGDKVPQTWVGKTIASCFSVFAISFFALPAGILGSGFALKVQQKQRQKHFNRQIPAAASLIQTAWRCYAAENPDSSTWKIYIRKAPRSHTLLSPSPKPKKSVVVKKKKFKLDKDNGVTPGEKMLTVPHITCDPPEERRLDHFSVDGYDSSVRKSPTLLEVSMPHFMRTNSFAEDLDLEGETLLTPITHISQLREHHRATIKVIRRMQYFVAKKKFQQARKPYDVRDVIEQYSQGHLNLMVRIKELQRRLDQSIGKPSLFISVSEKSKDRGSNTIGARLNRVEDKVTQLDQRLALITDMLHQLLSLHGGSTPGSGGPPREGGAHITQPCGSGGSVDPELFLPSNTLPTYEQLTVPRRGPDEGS
hERG protect: shields human hERG channel from block by proarrhythmic agents; 310,000 compounds, 0.51% hits; activation (rescue from dofetilide block), less the hit threshold, % at 10 µM; CHO-hERG, FluxOR thallium flux, dofetilide IC70 present;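 active = activation above the mean of controls blocked by dofetilide plus 5 SD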;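 also: thallium influx through hERG after potassium depolarization seen as dye fluorescence rise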
KCNK9 block: blocks the human KCNK9 two-pore domain potassium channel; Q9NPC2; HEK293 KCNK9, FluxOR thallium flux fluorescence; stronger effect = lower value; B-score at 10 µM; 310,000 compounds, 1.2% hits; AID 488922;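 active = ratio B-score over 3 SD below the library mean, with starting fluorescence within 5 SD of its mean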;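 also: negative B-score means less thallium flux so channel inhibition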
KCNQ1 act: human KCNQ1 channel potentiation or activation. P51787. CHO-K1 KCNQ1, thallium flux FluxOR fluorescence; stronger effect = higher value. AID 2648. B-score at 10 µM. 310,000 compounds, 0.35% hits;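 active = fluorescence ratio B-score, a plate-corrected score, at least three library SD, with initial intensity B-score within 5 SD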
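Material: CHO-K1 cells stably expressing KCNQ1. Medium: assay buffer for compound exposure, DMSO matched across wells. Reagent: K+/Tl+ depolarizing stimulus. Compound dosing: single-concentration screen. Times: 37 °C overnight plating, 90-min dark dye load, 20-min compound pretreatment. Technique: FluxOR Tl+ flux fluorescence.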
KCNK3 block: human KCNK3 channel inhibition, primary screen | O14649 | CHO-KCNK3 thallium flux, FluxOR fluorescence; stronger effect = lower value | B-score at 10 µM | 340,000 compounds, 0.84% hits | AID 602410;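 active = B-score under library mean minus 4 SD, starting fluorescence ratio at most library mean plus 5 SD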;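 also: more negative B-score means stronger inhibition of thallium flux through KCNK3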
A number is an active result; i = inactive; nt = not tested or not shown. An excerpt weighted towards active compounds, which were near 3.1% of everything screened.

SMILES	KCNQ1 inh	hERG protect	KCNK9 block	KCNQ1 act	KCNK3 block
COc1ccc(C(=O)Nc2ccccc2C(N)=O)cc1	i	i	i	i	i
CCOC(=O)Cc1csc(NC(=S)NC(=O)c2ccccc2Br)n1	i	15	i	17	i
Cc1ccc(F)c([C@H]2[C@@H]3C=CCC[C@@]3(C)C(=O)N2Cc2ccccc2)c1	8	i	i	i	i
CCCCc1nc2sc3c(SCCN(C)C)ncnc3c2c2c1CCC2	i	i	i	21	i
O=C(COc1ccc(F)cc1)N1c2ccccc2CCc2ccccc21	i	i	i	i	i
CCN(CC)C(=S)NC(=O)c1ccc(Cl)cc1Cl	i	13	i	17	i
CN(c1ccc(OCC(=O)OCC(=O)Nc2ccc(F)cc2)cc1)S(=O)(=O)c1ccc(Cl)cc1	i	i	i	i	i
COc1cccc(CNC(=O)c2ccc(NS(=O)(=O)c3ccc4[nH]c(=O)[nH]c4c3)cc2)c1	nt	nt	nt	nt	i
CSC(=S)N/N=C/c1ccccc1	i	11	i	35	i
O=C(COC(=O)C12CC3CC(CC(C3)C1)C2)NCCCc1ccccc1	i	i	i	23	i
NS(=O)(=O)c1ccc(CCNC(=O)CSc2ccc3ccccc3c2)cc1	i	11	i	i	i
CN(C)c1ccc2c(c1)OC(N)=C(C#N)C2c1cccc(F)c1 (stereo unspecified)	i	i	-6.8	i	-11
Cc1ccc(C)c(NC(=O)CN(C)C(=O)c2oc3c(Cl)cccc3c2C)c1	i	i	i	i	i
CCOC(=O)[C@H]1[C@H]2COc3ccc(Cl)cc3[C@@H]2N2C(=O)CN(Cc3ccco3)C(=O)[C@@]12C	nt	nt	nt	nt	i
O=C(Nc1nnc(Cc2ccccc2)s1)c1cccnc1	i	6.3	i	i	i
CN1C(=O)/C(=C/c2cc(N=Nc3ccccc3)ccc2O)SC1=S	7	i	i	i	i
CCN1CCN(C(c2cccnc2)c2c(NC(=O)c3ccco3)sc(C)c2C)CC1 (stereo unspecified)	nt	nt	nt	nt	i
CCCCCC(=O)OC(CN1CCCCCC1)CN1CCCC1=O (stereo unspecified)	10	i	i	i	i
COc1ccc(NC(=O)COc2ccc(N(C)S(=O)(=O)c3ccc(Cl)cc3)cc2)cc1OC	10	i	i	i	i
O=C(CCCSc1ccccc1)Nc1cccc(CO)c1	i	i	i	i	i
COc1ccc(C2=NOC(Cn3nc(C(=O)NCc4ccccc4OC)cc3-c3ccccc3)C2)cc1 (stereo unspecified)	i	i	i	i	i
O=C(NC(=S)N1CCc2ccccc21)c1ccc(Br)o1	i	11.6	i	81	i
C=C1/C(=C\C=C2/CCC[C@]3(C)[C@@H]([C@H](C)CCCC(C)(C)O)CC[C@@H]23)C[C@@H](O)C[C@@H]1O	7	i	i	i	nt
Cc1cccc(N2CCN(C(=O)COc3ccc4ccc(=O)oc4c3)CC2)c1C	i	i	i	i	i
COCC(=O)N1CCC2CC1c1cc(Cl)ccc12 (stereo unspecified)	nt	nt	nt	nt	i
SMILES	KCNQ1 inh	hERG protect	KCNK9 block	KCNQ1 act	KCNK3 block
COc1ccc(NC(=O)c2sc(SC)nc2N)cc1	i	5.1	i	i	i
CC1=NN(c2ccc(C)c(C)c2)C(=O)C1C(c1cccc(O)c1)C1C(=O)N(c2ccc(C)c(C)c2)N=C1C (stereo unspecified)	i	i	-9.8	i	i
Cc1ncsc1C(=O)N1N=C2/C(=C/c3ccccc3)CCCC2C1c1ccccc1 (stereo unspecified)	7	i	-7.6	i	i
CCc1ccccc1Nc1cc(C(=O)NCc2ccccn2)c2ccccc2n1	i	i	-8	i	i
O=C(CN1C(=O)CCSc2ccc(S(=O)(=O)N3CCOCC3)cc21)Nc1cccc(F)c1	i	i	i	i	i
O=c1cc(-c2ccccc2Cl)oc2c([N+](=O)[O-])c(O)cc(O)c12	8	i	i	i	i
COc1ccc(-c2noc(CSc3nc4ccccc4c(=O)n3-c3ccc(C)cc3)n2)cc1	i	i	i	i	i
COc1cc(C(=O)NCC(c2ccc(F)cc2)N2CCOCC2)ccc1OCc1ccccc1Cl (stereo unspecified)	10	i	i	i	i
O=C(NC(=S)Nc1ccccc1)c1ccc(Br)o1	i	i	i	13	i
Cc1cc(OCc2cccc(S(=O)(=O)N3CCOCC3)c2)ccc1Cl	nt	nt	nt	nt	-9.6
Cc1ccc(NC(=O)C2CCN(S(=O)(=O)c3ccc4c(c3)OCCO4)CC2)c(O)c1	i	i	i	i	i
CCCCN(C)C(=O)CCCCn1c(=O)[nH]c2cc(OCC)c(OCC)cc2c1=O	i	48	i	i	i
Cn1c(SCc2nc(-c3ccc(Cl)cc3)no2)nnc1-c1ccccc1	i	i	i	i	i
CC(C)(C)c1ccc(C(=O)NC(=S)NNC(=O)COc2ccccc2)cc1	i	i	i	30	i
Cc1cc(Cl)c(S(=O)(=O)N2CCN(c3ccc(F)cc3)CC2)cc1OCC(N)=O	i	6.0	i	i	i
Cc1c(C(=O)N(C)CCOc2ccccc2)oc2c(Cl)cccc12	nt	nt	nt	nt	-9.31
Cc1cccc(C)c1NC(=O)CN(C)C(=O)c1ccc2c(=O)n3c(nc2c1)CCC3	nt	nt	nt	nt	i
COCC(=O)N[C@@H]1c2ccccc2CC[C@@H]1OCc1ccccc1	nt	nt	nt	nt	i
Cc1ccccc1-n1c(SCC(=O)c2c(N)n(C3CC3)c(=O)[nH]c2=O)nnc1N1CCOCC1	nt	nt	nt	nt	i
CN(C)c1oc(-c2ccccc2[N+](=O)[O-])nc1C#N	i	4.7	i	i	i
CCC/C=C(\CCC)C(NC(=O)c1ccc(C(F)(F)F)cc1)c1ccccc1 (stereo unspecified)	6	i	i	i	nt
CCNCC(=O)N1c2ccccc2CCc2ccc(NC(C)=O)cc21	i	i	i	i	i
CC(C)(C)c1ccc(OCc2ccc(C(=O)N/N=C/c3ccc([N+](=O)[O-])cc3)o2)cc1	7	i	i	i	i
C1CCC(C(CC2CCCCN2)C2CCCCC2)CC1 (stereo unspecified)	7	i	i	i	i
NC(=O)CC(NC(=O)c1ccc(Br)cc1)c1ccc(N2CCN(c3ccccc3)CC2)c([N+](=O)[O-])c1 (stereo unspecified)	i	i	i	i	i
CCCOc1ccc(C(=O)NNC(=S)NC(=O)c2cccs2)cc1	i	8.8	i	38	i
COc1ccc(-c2c(C)c3ccc(O)cc3oc2=O)cc1OC	i	i	i	i	i
CN(Cc1ccccc1F)c1nc(-c2cccs2)nc2ccccc12	6	i	-8	i	i
COCCC1CCCCN1C(=O)c1cc(COc2cccc(C(C)=O)c2)on1 (stereo unspecified)	i	i	i	i	i
